# Screening results as filed in PubChem BioAssay.
# Yeast eIF2B: GCN4-lacZ reporter reduction in eIF2B-epsilon mutant yeast, primary screen, S. cerevisiae, eIF2B-epsilon R284H, Beta-Glo luminescence; inhibition, % at 25 µM (by protocol); 0.91% of 27,000 active; AID 688, 2007;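 active = mutant luminescence inhibited past about 50% while wild type luminescence and mutant growth stay under set limits, limit read from the data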
#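 Assay system: yeast eIF2B-epsilon R284H mutant carrying GCN4–beta-galactosidase fusion / Buffer or medium: YPD / Incubation: 16 h growth with compound at 30 °C, 90 min Beta-Glo step / Detection: Beta-Glo luminescence after Z-buffer lysis, growth by 595 nm absorbance / Read-out: % inhibition of reporter signal and growth versus controls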
# Yeast growth tox: yeast growth toxicity, wild-type and mutant, primary screen, cytotoxicity control for eIF2B function restoration project, wild-type and eIF2Bepsilon R284H mutant, A595 | S. cerevisiae wild-type growth, A595 turbidity, 16 h | growth inhibition, % at 25 µM (by protocol) | 0.3% of 30,000 active | AID 685, 2007;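 active = mutant and wild-type yeast strains alike exhibit over 30% growth inhibition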;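 note: 0% = untreated cell controls and 100% = YPD media blanks without cells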
#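 System: S. cerevisiae wild-type or eIF2Bepsilon-R284H mutant strain; times: 16 h growth with compound, 30 °C; signal: absorbance at 595 nm (turbidity); measure: growth inhibition (%) versus cell controls and blanks; compound: 25 µM single dose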
# An asterisk follows results filed as active; / = no result shown. Most compounds without a hit are left out; they make up all but 1% or so of the library.
SMILES,Yeast eIF2B,Yeast growth tox
CCNc1ccc(P(=S)(N(C)C)N(C)C)cc1,9.8,-2.2
CN(C)P(=O)(C(Cl)=C(N1CCCCC1)N1CCCCC1)N(C)C,58.4*,-2.0
COP(=O)(OC)C1(Nc2ccc(C)cc2)CCCCC1,24.1,49.2*
Cc1cccc(C)c1NC(=O)CN(C)CC(=O)Nc1ccc(C#N)c(Cl)c1,10.2,6.0
COCCn1c(-c2ccccc2)cc(C(=O)O)c1C,50.8*,-7.3
ON1C2CCCCC2N(O)C1c1ccccc1 (configuration not stated),24.3,26.1
CC(c1ccccc1F)n1cc(C(=O)Nc2ccc3nc[nH]c3c2)nn1 (configuration not stated),30.9,9.1
CCN1C(=O)c2ccccc2Sc2ccc(C(=O)N3CCC4(CC3)OCCO4)cc21,27.0,-17.5
CCOP(=O)(OCC)C(NC(=O)C(C)C)C(Cl)(Cl)Cl (configuration not stated),-11.1,10.2
Cc1cccnc1-n1c(CN2C(=O)c3ccccc3C2=O)nc2ccccc2c1=O,14.9,0.3
CCCn1ncc(C(=O)O)c1C,/,-16.2
CN1C(=O)c2ccccc2Sc2ccc(C(=O)N3CCC4(CC3)OCCO4)cc21,63.1*,7.5
